Screens deposited in PubChem by several laboratories.
This is a sample that favours compounds with a hit; in the whole collection about 6.4% have one here.
H69AR growth 86K: growth inhibitors of human H69AR lung tumor cells; H69AR lung tumor viability, ATP luminescence, 72 h; hits give low values; viability, % at 10 µM; 85,000 tested, 6% active; AID 598;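 active means viability at or below 40%; inactive means viability above 40%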;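 further: multidrug resistant small cell line overexpressing MRP-1 efflux transporter; 100% = mean luminescence of untreated control wells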
Fibroblast inh: blocks proliferation of human lung fibroblasts | viability, % at 10 µM | LL 47 human lung fibroblast viability, ATP luminescence; hits give low values | 85,000 tested, 1.1% active;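 active means viability at or below 50% in the single dose screen; inactive means viability above 50%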;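 further: compound exposure lasted 72 h before the ATP readout; 100% = median luminescence of untreated cell-only wells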
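Test system: LL 47 human lung fibroblasts / Quantity: 1,150 cells in each well / Medium: IMEM growth medium with 15% fetal bovine serum / Incubation: 72 h compound exposure at 37 °C after overnight plating / Detection: CellTiter-Glo luminescence measuring cellular ATP / Read-out: % viability versus median cells-only luminescence / Benchmarks: cell-only wells, no compound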
Jurkat tox 60K: reduces viability or proliferation of Jurkat cells; 56,000 tested, 1.2% active; Jurkat E6.1 viability, ATP luminescence, 48 h; inhibition, % at 4 µM; AID 463;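 active means inhibition above the mean inhibition of all tested compounds plus 3 SD, cut at about 28% in these data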
tolC growth inh: growth inhibitors of E. coli BW25113 tolC mutant | OD615 | growth inhibition, % at 10 µM (by protocol) | 65,000 tested, 2.2% active | AID 573;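 active means growth inhibition at or above a cutoff equal to the mean over every tested compound plus 3 SD, cut at about 60% in these data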;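 further: growth measured after 20 h incubation at 37 °C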
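Test system – E. coli BW25113 ΔtolC::kan, tolC deletion mutant strain · Detection – OD at 615 nm · Buffer or medium – LB with kanamycin 50 µg/mL · Times – 20 h compound exposure of bacteria at 37 °C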
Ecoli WT expand: growth inhibitors of E. coli BW25113 wild type; AID 710; OD600 absorbance; growth inhibition, % at 100 µM; 98,000 tested, 0.15% active;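 active means growth inhibition above about 50% at one test dose, limit read from the data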;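 further: growth measured after 20 h incubation at 37 °C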
HUVEC inhibit: inhibitors of human endothelial cell proliferation; HUVEC proliferation, CellTiter-Glo luminescence, 72 h; hits give low values; viability, % at 10 µM (by protocol); 86,000 tested, 1.1% active;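 active means viability at or below 30%; inactive means viability above 30%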;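 further: 100% = median luminescence of DMSO-only cell control wells on each plate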
Numbers without * were called inactive; nt = not tested or not shown.

SMILES	H69AR growth 86K	Fibroblast inh	Jurkat tox 60K	tolC growth inh	Ecoli WT expand	HUVEC inhibit
CCCCCn1c(Sc2nc3ccccc3s2)nc2c1c(=O)[nH]c(=O)n2C	66	82	5	24	-7	94
CCC(C)[C@@H](NC(=O)OC(C)(C)C)c1nnc(S(=O)(=O)Cc2cccc(C)c2)o1 (stereo partly drawn)	1.6*	6.2*	9	-7	4	76
CCc1ccc(-c2nc(CN3CCC(C(=O)NCc4ccc(F)cc4)CC3)c(C)o2)cc1	3.3*	96	2	14	-4	14*
Cc1cc(C)n(-c2nc(NC(C)(C)C)nc(NC(C)(C)C)n2)n1	nt	nt	0	21	-8	nt
Cc1cccc(/C=N\NC(=O)c2csnn2)c1	nt	nt	nt	nt	2	nt
CCOC(=O)c1[nH]c2ccc(F)cc2c1NC(=O)CN1CCN(C/C=C/c2ccccc2)CC1	3.6*	14*	6	98*	0	2.6*
C[C@]12CC[C@@H]3c4ccc(O)cc4CC[C@H]3[C@@H]1CC[C@@H]2OC(=O)CCC(=O)O	93	107	nt	10	nt	83
c1ccc(-c2nc(-c3ccccn3)no2)cc1	42	56	nt	nt	nt	55
Cc1cc(N2C3CCC2CC(O)(c2ccc(F)cc2)C3)nc(-c2ccccc2)n1 (stereo not drawn)	26*	56	8	100*	-5	60
CCCOc1ccc(C(=O)NNC(=S)NC(=O)CC)cc1	nt	nt	nt	nt	68*	nt
COc1cc(OC)cc(-n2nnnc2SCC(=O)N2CCCc3ccccc32)c1	81	98	4	84*	-10	82
Cn1c(=O)c(C(=O)CSc2nncs2)c(N)n(Cc2ccccc2)c1=O	73	83	-5	7	-6	87
COc1ccc(-c2nc3cc(NC(=O)Cc4ccc(OC)c(OC)c4)ccc3o2)cc1	81	92	73*	22	-7	82
Cc1nn(-c2nc3ccccc3s2)c(C)c1Oc1ccccc1O	77	85	28*	28	-6	84
O=C(COc1ccccc1)Nc1nnc(-c2ccc3c(c2)CCCC3)o1	76	99	nt	nt	-6	91
CCSc1nnc(NC(=O)c2cccc(OCc3c(C)noc3C)c2)s1	96	94	nt	62*	-6	88
CCOc1cc(C2C(C#N)=C(N)OC(C)=C2C(C)=O)cc(Br)c1O (stereo not drawn)	84	104	-6	10	-19	102
COc1ccc(Cc2nc(N)nc(N)n2)cc1	101	100	nt	nt	nt	101
CCN(CC)Cc1nc2c(c(=O)[nH]1)C1(CCCCC1)Cc1ccccc1-2	59	90	-3	29	-6	100
CCCCOc1ccc(S(=O)(=O)n2c(C)nc3ccccc32)cc1	102	94	13	94*	5	88
Cc1ccccc1C1CC(c2ccccc2OC(F)F)Nc2ncnn21 (stereo not drawn)	0.6*	94	3	32	9	98
O=C(c1ccc(Cl)cc1)c1c[nH]c(C(=O)C(Cl)(Cl)Cl)c1	2.4*	44*	nt	nt	6	49
CCOC(=O)C1CCN(CC(O)COc2ccc(C(C)(C)CC)cc2)CC1 (stereo not drawn)	26*	97	nt	36	21	87
Cc1ccnc(N(C(=O)c2cccs2)C(=O)c2cccs2)c1	71	95	5	-6	9	87
O=C(CSc1ncnc2ccccc12)N1CCN(c2ccccc2)CC1	56	92	5	7	nt	83
SMILES	H69AR growth 86K	Fibroblast inh	Jurkat tox 60K	tolC growth inh	Ecoli WT expand	HUVEC inhibit
O=C(CN1C(=O)c2ccccc2S1(=O)=O)c1ccccc1	100	95	nt	4	nt	101
Cc1cc(NCCCN)nc(-c2ccccc2O)n1	21*	100	6	-5	12	98
CN1CCN(S(=O)(=O)c2ccc3c(c2)OCCO3)CC1	102	98	nt	nt	6	99
COC(=O)C1=C(CN2CCc3ccccc32)NC(=O)NC1c1cc(C)ccc1C (stereo not drawn)	34*	89	6	45	-1	85
Cc1ccc(CN(C(=O)c2cc(=O)c3cc(Cl)c(C)cc3o2)C2CCS(=O)(=O)C2)cc1 (stereo not drawn)	26*	82	nt	nt	0	78
CCC(c1nnnn1C(C)(C)C)N(Cc1cccs1)Cc1cc2cc(C)c(C)cc2n2nnnc12 (stereo not drawn)	81	83	nt	nt	nt	98
CC(=O)Oc1ccc(Oc2ccc(-c3noc(C)n3)cc2)cc1	102	69	34*	14	5	51
Cc1ccc(CCN2C(=O)CCC2(C)C(=O)NCc2cccnc2)cc1 (stereo not drawn)	82	95	nt	nt	5	89
O=C(Nc1ccc(Cl)c(Cl)c1)Oc1ccc(NC(=O)c2ccco2)cc1	nt	nt	nt	nt	25	nt
Cc1ccccc1OCC(O)Cn1c2ccccc2c2ccccc21 (stereo not drawn)	nt	nt	nt	nt	-11	nt
O=C(CSCc1cccc(Br)c1)N1CCOCC1	97	107	-2	-15	-6	98
COc1ccccc1OCc1ccc(C(=O)Nc2ccncc2)o1	98	100	21	-10	6	93
CCCc1nc2oc3cc(OC)ccc3c(=O)c2c(=O)n1Cc1ccco1	82	103	-3	61*	-10	117
COc1ccc(NC(=O)CSc2nnc(Cn3c(=O)sc4ccccc43)n2C)c(OC)c1	93	98	0	5	-5	100
O=c1c(Cl)nc2cc(Cl)ccc2n1CCNc1ncc(C(F)(F)F)cc1Cl	nt	nt	nt	nt	-2	nt
CCCCCC(=O)Nc1nc2ccccc2[nH]1	31*	84	nt	nt	nt	86
Cc1ccc(SCCNS(=O)(=O)c2ccc3c(c2)OCCO3)cc1	102	100	0	74*	-27	96
COc1ccc(CCNC(=O)C2CCN(Cc3nc(-c4ccc(Cl)cc4)oc3C)CC2)cc1OC	101	100	-4	4	nt	84
O=C(N1CCN(c2ccccc2)CC1)C12CC3CC(CC(C3)C1)C2	84	106	-12	11	-2	102
CCCCNC(=O)CSc1nc2ccccc2c(=O)n1CC1COc2ccccc2O1 (stereo not drawn)	27*	100	nt	nt	-4	86
COC(=O)C(C)N(C(=O)c1ccc(C(=O)c2ccccc2)cc1)c1c(C)cccc1C (stereo not drawn)	95	86	nt	nt	-5	99
CC(=O)Nc1nn(C)c2nc3cc(C)ccc3cc12	84	100	-2	-5	-4	86
CCC(C)(C)n1nnnc1CN1CCN(c2nc3cc(OC)ccc3cc2C#N)CC1	73	100	9	1	-3	66
CC(O)CN1C(=O)C(CC(=O)Nc2ccc(Cl)cc2)SC1=Nc1ccccc1 (stereo not drawn)	39*	92	nt	23	9	66
COCCOc1cc(Nc2nnc(C(F)(F)F)s2)c(Cl)cc1Cl	13*	100	nt	nt	-6	66
Cc1cccc(N2CCN(C(=O)COc3cc(=O)n(C)c4ccccc34)CC2)c1C	78	98	5	21	5	82
Cc1ccc(-c2nc3cccnc3o2)cc1NC(=O)COc1ccc(C(C)(C)C)cc1	44	82	nt	nt	5	18*
